According to publication PMC7223318 (Drug Delivery and Translational Research, 2020):
No end group written: not given here.

Test system: ARPE-19 cells
Assay: Cellular uptake of FITC-labelled peptides, confocal microscopy
Assay type: in vitro ADME, human
Settings: 1 h, 37 °C, confocal microscopy (Fig. 2)
Method in brief: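 ARPE-19 cells (DMEM/F-12 GlutaMAX, 10% FBS, 1% AA) were seeded at 2 × 10^5 cells/ml in chamber slides and grown two nights. FITC-labelled peptides were applied for 1 h at 37 °C, 5% CO2, in culture medium or in hypoxic HAIR solution (K-gluconate/Na-gluconate/NMDG-based, bicarbonate). Cells were then PBS-washed, fixed in 4% formaldehyde, DAPI-counterstained and imaged by confocal microscopy.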

With KQIEIKKFK [Gap19] the “cellular uptake in hypoxic ARPE-19 cells” value (HAIR solution (hypoxia), FITC-labelled Gap19 100 μM or XG19 5 μM) was “undetectable” and the “cellular uptake in normal ARPE-19 cells” value (normal culture medium, FITC-labelled Gap19 100 μM) was “undetectable”.
